Source: PubChem
Compounds with a hit are over-represented: about 4.1% of the library has one in this group of screens.
UBC13 inh = inhibitors of human UBC13 polyubiquitin chain formation; inhibition, % at 20 µM; P61088; 330,000 tested, 0.47% active; TR-FRET; in the data active = inhibition above about 45%, passing the limit was not always enough; inconclusive = no clear call, values can overlap the other calls
Mdm2-MdmX inh = disrupts the human Mdm2-MdmX interaction; SaOS-2 split-luciferase Mdm2/MdmX complementation, luminescence; inhibition, % at 8 µM; 330,000 tested, 3% active; AID 485346;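 active = inhibition of at least 50% at 8 µM in the primary screen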
Target sequence (O15151 whole entry, looked up): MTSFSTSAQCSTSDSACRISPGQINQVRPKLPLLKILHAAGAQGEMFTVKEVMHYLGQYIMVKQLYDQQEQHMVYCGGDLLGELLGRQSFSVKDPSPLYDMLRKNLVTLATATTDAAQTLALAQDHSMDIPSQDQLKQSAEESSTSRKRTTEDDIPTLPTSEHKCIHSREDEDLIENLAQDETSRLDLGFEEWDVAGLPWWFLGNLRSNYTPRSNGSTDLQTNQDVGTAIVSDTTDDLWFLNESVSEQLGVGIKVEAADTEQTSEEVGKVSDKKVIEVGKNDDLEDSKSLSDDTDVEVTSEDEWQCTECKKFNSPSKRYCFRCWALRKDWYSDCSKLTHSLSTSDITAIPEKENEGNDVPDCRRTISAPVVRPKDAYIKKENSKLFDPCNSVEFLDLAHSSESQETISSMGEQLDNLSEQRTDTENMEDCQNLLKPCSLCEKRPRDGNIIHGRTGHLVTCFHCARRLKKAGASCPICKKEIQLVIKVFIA
Target sequence (Q00987 whole entry, looked up): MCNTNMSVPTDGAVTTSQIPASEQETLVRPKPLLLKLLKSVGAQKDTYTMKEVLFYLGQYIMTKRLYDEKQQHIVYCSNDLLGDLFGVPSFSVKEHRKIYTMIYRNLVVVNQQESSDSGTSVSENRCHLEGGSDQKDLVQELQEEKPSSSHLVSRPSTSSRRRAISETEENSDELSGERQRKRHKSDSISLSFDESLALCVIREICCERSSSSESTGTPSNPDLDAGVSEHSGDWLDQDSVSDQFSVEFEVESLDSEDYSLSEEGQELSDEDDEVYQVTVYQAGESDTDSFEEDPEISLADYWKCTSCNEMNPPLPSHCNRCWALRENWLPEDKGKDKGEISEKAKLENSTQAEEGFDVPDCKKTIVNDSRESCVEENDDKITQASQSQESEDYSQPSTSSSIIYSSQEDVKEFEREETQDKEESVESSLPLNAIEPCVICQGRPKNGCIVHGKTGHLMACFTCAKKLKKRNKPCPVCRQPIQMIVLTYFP
CHOP UPR activ = apoptotic UPR (CHOP) activation. 330,000 tested, 0.34% active. CHO-CHOP luciferase reporter, luminescence; percent of tunicamycin response over DMSO baseline. activation, % at 10 µM. AID 449763;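 active = at 10 µM dose, activation of 40% or more, normalized to positive control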;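 also: 100% = tunicamycin at 10 µg/mL and 0% = DMSO alone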
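Material: CHO-CHOP cells, stable luciferase reporter of PERK-eIF2a-CHOP signalling; quantity: 500 reporter cells seeded per well; buffer or medium: F12 medium containing 10% fetal bovine serum; compound: one dose, 10 µM in 0.5% DMSO; incubation: 6 h compound treatment, 37 °C; measured by: Steady-Glo luciferase luminescence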
Apaf1 inhib = blocks human Apaf-1 apoptosome activity | O14727 | reconstituted apoptosome caspase-3 activity, DEVD-Rh110 fluorescence | inhibition, % at 20 µM | 330,000 tested, 0.71% active; active = inhibition of at least 40% at 20 µM;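 also: plate controls were DMSO wells for no effect and DEVD-CHO caspase inhibitor wells for full effect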
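Assay system – apoptosome proteins · Medium – Hepes buffer, pH 7.5 · Also added – cytochrome c with DEVD-Rh110 · Timing – 30 min compound preincubation, 50 min activation, room temperature · Detection – Rh110 fluorescence, excitation 480 nm, emission 540 nm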
UPR XBP1 act = adaptive UPR (XBP1) activation | 330,000 tested, 0.33% active | AID 463104 | CHO-XBP1 luciferase reporter, IRE1-XBP1 UPR activation, luminescence; percent of tunicamycin response, DMSO as zero | activation, % at 20 µM;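 active = versus positive control, 20 µM dose yields 30% or more activation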;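 also: 100% = tunicamycin at 10 µg/mL and 0% = DMSO only wells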
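Signal: luciferase luminescence; Assay system: CHO-XBP1 luciferase reporter cells; Amount: one thousand reporter cells per well; Dosing: 20 µM single concentration, DMSO 1%; Benchmarks: high control tunicamycin 10 µg/mL final, low control DMSO vehicle only; Schedule: 6 h compound exposure at 37 °C, 5% CO2; Evaluation: percent activation relative to tunicamycin reference.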
Mdm2 MdmX conf = human Mdm2/MdmX binding inhibition, confirmed; shares compounds with Mdm2-MdmX inh; luminescent assay; inhibition, % at 8 µM; 10,000 tested, 55% active; AID 489028; in the data active = inhibition above about 40%
FLuc counter = inhibits full-length luciferase, flagging false Mdm2/MdmX hits | shares compounds with Mdm2-MdmX inh | SaOS-2 full-length luciferase counterscreen, luminescence | inhibition, % at 8 µM | 6,200 tested, 77% active | AID 504607;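 active = mean inhibition at 8 µM reaching about 37%, which flags the compound as non-specific, limit read from the data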;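 also: p53-null SaOS-2 cells with luciferase driven by a doxycycline-inducible promoter; compound on cells about two nights before reading with doxycycline added after day one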
Numbers without * were called inactive.

N/C(=N\OC(=O)C(c1ccccc1)c1ccccc1)c1cccnc1 was read as UBC13 inh -9.7, Mdm2-MdmX inh 51.5*, CHOP UPR activ 1.1, Apaf1 inhib 9.5, UPR XBP1 act -3.2 and Mdm2 MdmX conf 9.1.
NNC(=O)CNC(=O)CNS(=O)(=O)c1ccccc1 was read as UBC13 inh 2.9, Mdm2-MdmX inh 6.1, CHOP UPR activ 0.8, Apaf1 inhib 2.1 and UPR XBP1 act -4.3.
Clc1ccc2ncc(-c3nnnn3-c3ccccc3)c(-c3ccccc3)c2c1 was read as UBC13 inh -1.6, Mdm2-MdmX inh 56.0*, CHOP UPR activ -0.5, Apaf1 inhib 32.8, UPR XBP1 act 1.9, Mdm2 MdmX conf 39.3 and FLuc counter 43.1*.
`Cc1ccc(-c2nn3c(C)nnc3c3ccccc23)cc1S(=O)(=O)N(C)CCO` gave UBC13 inh -0.7, Mdm2-MdmX inh 52.9*, CHOP UPR activ -1.4, Apaf1 inhib 12.9, UPR XBP1 act -0.6 and Mdm2 MdmX conf 12.6.
For CC1CCC(C(C)C)C(OCC(O)CNC(C)c2ccccc2)C1 (stereo unspecified) the results were UBC13 inh 32.2, Mdm2-MdmX inh 60.5*, CHOP UPR activ -0.6, Apaf1 inhib -3.1, UPR XBP1 act 4.3, Mdm2 MdmX conf 45.8* and FLuc counter 69.6*.
`Cn1ncc2c(Nc3cccc(Cl)c3)nc(Nc3cccc(Cl)c3)nc21` gave UBC13 inh 41.0, Mdm2-MdmX inh 50.0*, CHOP UPR activ 2.8, Apaf1 inhib 30.7, UPR XBP1 act 5.0 and Mdm2 MdmX conf 20.0.
Screening Cc1ccc(Cn2c(C(C)Nc3nc(-c4ccc(F)cc4)cs3)nc3cc(C(=O)NCCCO)ccc32)cc1 (stereo unspecified) returned UBC13 inh 40.9, Mdm2-MdmX inh 7.0, CHOP UPR activ -1.7, Apaf1 inhib 13.2 and UPR XBP1 act -3.0.
`O=c1oc(-c2cccnc2)nc2ccccc12` gave UBC13 inh -10.9, Mdm2-MdmX inh -4.0, CHOP UPR activ 0.6, Apaf1 inhib -6.8 and UPR XBP1 act -0.7.
C[C@]12C(=O)N(c3ccccc3)C(=O)N1[C@H]1c3ccccc3OC[C@@H]1[C@H]2c1ccccc1 was read as UBC13 inh 3.1, Mdm2-MdmX inh 18.1, CHOP UPR activ 1.2, Apaf1 inhib 15.2 and UPR XBP1 act -1.4.
Screening O=C(CNC(=O)C12CC3CC(CC(C3)C1)C2)N/N=C\c1ccco1 returned UBC13 inh 1.4, Mdm2-MdmX inh 23.1, CHOP UPR activ 0.3, Apaf1 inhib -10.4 and UPR XBP1 act 0.2.
O=C(CCN1C(=O)CSC1=O)Nc1ccccc1 was read as UBC13 inh 1.9, Mdm2-MdmX inh 5.4, CHOP UPR activ 3.9, Apaf1 inhib 1.2 and UPR XBP1 act -1.5.
`Cc1ccc(NC(=O)/C(=C/c2cccc([N+](=O)[O-])c2)NC(=O)C2CCCCC2)c(C)c1` gave UBC13 inh -1.3, Mdm2-MdmX inh 87.9*, CHOP UPR activ 12.5, Apaf1 inhib -18.0, UPR XBP1 act 15.8 and Mdm2 MdmX conf -15.4.
O=C(Nc1ccc2nn(-c3ccccc3)nc2c1)c1cccnc1 was read as UBC13 inh 0.4, Mdm2-MdmX inh -25.2, CHOP UPR activ 1.1, Apaf1 inhib 15.3 and UPR XBP1 act 3.4.
CCC(CO)Oc1cc(NCc2ccc(OC)cc2)c2ncn(C(C)C)c2c1 (stereo unspecified) was read as UBC13 inh 1.8, Mdm2-MdmX inh 11.7, CHOP UPR activ 3.2, Apaf1 inhib 7.6 and UPR XBP1 act -1.7.
Screening O=C(Cc1ccccc1)Nc1ccc2oc(-c3cccnc3)nc2c1 returned UBC13 inh 11.2, Mdm2-MdmX inh -22.6, CHOP UPR activ 1.8, Apaf1 inhib 8.0 and UPR XBP1 act 3.1.
`COc1cc(-c2nc(-c3ccc(NC(=O)c4ccc5c(c4)OCO5)cc3)no2)cc(OC)c1OC` gave UBC13 inh 8.9, Mdm2-MdmX inh 83.0*, CHOP UPR activ 12.8, Apaf1 inhib 0.1, UPR XBP1 act 9.6, Mdm2 MdmX conf 77.0* and FLuc counter 43.8*.
Screening N#CC1CCN(C(=O)c2ccc3c(Cl)c4c(nc3c2)CCCC4)CC1 returned UBC13 inh 4.9, Mdm2-MdmX inh 52.4*, CHOP UPR activ 1.0, Apaf1 inhib 5.0, UPR XBP1 act 1.9 and Mdm2 MdmX conf -15.2.
Screening CCOCCCNC(=O)CCN1C(=O)c2ccccc2Sc2ncccc21 returned UBC13 inh -2.6, Mdm2-MdmX inh -9.2, CHOP UPR activ -2.0, Apaf1 inhib 0.2 and UPR XBP1 act -3.2.
CSC1=NC(C(Cl)(Cl)Cl)N=C(c2ccc(C)cc2)N1 (stereo unspecified) was read as UBC13 inh 17.9, Mdm2-MdmX inh 71.7*, CHOP UPR activ -2.5, Apaf1 inhib -10.6, UPR XBP1 act 9.3, Mdm2 MdmX conf 69.7* and FLuc counter 67.2*.
Screening COc1ccc2c(CC(=O)Nc3nc(C)cs3)coc2c1 returned UBC13 inh 23.6, Mdm2-MdmX inh -38.3, CHOP UPR activ 0.6, Apaf1 inhib -9.5 and UPR XBP1 act -1.8.
Screening Cc1ccc(S(=O)(=O)NCCC(=O)N2CCC(Cc3ccccc3)CC2)cc1 returned UBC13 inh 0.2, Mdm2-MdmX inh 1.7, CHOP UPR activ 0.8, Apaf1 inhib 16.0 and UPR XBP1 act -4.5.
COc1ccc(C(=O)N/N=C/c2ccc3cccc(OCc4ccccc4)c3n2)cc1 was read as UBC13 inh 4.2, Mdm2-MdmX inh 59.3*, CHOP UPR activ 4.6, Apaf1 inhib 20.8, UPR XBP1 act 5.3 and Mdm2 MdmX conf 16.0.
CC1=C(C(=O)OCc2ccc3c(c2)OCO3)C(c2ccc(F)cc2)NC(=O)N1 (stereo unspecified) was read as UBC13 inh 1.8, Mdm2-MdmX inh 91.0*, CHOP UPR activ -1.9, Apaf1 inhib 12.1, UPR XBP1 act 0.5, Mdm2 MdmX conf 92.1* and FLuc counter 48.7*.
For CCOC(=O)C1(Cc2ccccc2Cl)CCN(C(=O)CCn2ccnc2C)CC1 the results were UBC13 inh -9.5, Mdm2-MdmX inh -34.8, CHOP UPR activ 3.4, Apaf1 inhib 15.7 and UPR XBP1 act -0.4.
For O=C(CCN1C(=O)/C(=C/c2ccccc2Cl)SC1=S)NC1CCCC1 the results were UBC13 inh 2.8, Mdm2-MdmX inh 45.1, CHOP UPR activ 0.4, Apaf1 inhib 10.2 and UPR XBP1 act -5.5.
